Experiments:
[1] = target: DNA-PK (Homo sapiens, UniProt P78527); experiment: DNA-PK inhibition assay; format: biochemical; settings: IC50 greater than 100 μM taken as not active; data not shown
[2] = tested on: PI3K isoforms; experiment: PI3K inhibition assay; format: biochemical; settings: any of the PI3K isoforms; IC50 greater than 100 μM taken as not active; data not shown
[3] = tested on: HeLa cells; experiment: Sulphorhodamine blue; format: cell-based, human; settings: 25 μM Etoposide and/or 200nM LTUSI54, 4 h, 2 days recovery; vs control
Summary of the method: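 Sulphorhodamine B assay on HeLa cells seeded at 2x10^3 cells/well and left to adhere overnight. Treated 4 h with 25 μM Etoposide, 200nM test compound or both, then PBS-washed. Recovery 48 h in medium containing 200nM test compound, or DMSO only for control and Etoposide-alone wells. Absorbance read at 538 nm. Mean ± SEM of four replicates; two-tailed t-test vs control.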

[4] = tested on: HeLa cells; experiment: CellTox green cytotoxicity assay; format: cell-based, human; settings: 24 h
[5] = tested on: γ-H2AX; experiment: Flow cytometry for γ-H2AX expression; format: cell-based, human; settings: for cells stained positive for γ-H2AX: 25 μM Etoposide, 200nM LTUSI54
[6] = tested on: HeLa cells; experiment: Cell cycle analysis by flow cytometry; format: cell-based, human; settings: 4 h treatment; for cells in G2/M phase / cells in S phase: vs control
Summary of the method: (§1)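 HeLa cells (DMEM, 10 % FBS) treated 4 h with 25 μM Etoposide, 200nM test compound or both, with or without 2 days recovery in medium containing test compound. Harvested, fixed in 70 % ethanol at −20 °C overnight, then stained with 25 μg/ml propidium iodide plus 100 μg/ml RNase for 30 min at 37 °C in the dark. Doublets and debris gated out. Mean ± SEM, three independent experiments.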

[7] = tested on: p38α; experiment: Human phospho-kinase array, p38α; format: cell-based; settings: HeLa cells, 4 h; 25 μM Etoposide, 200nM LTUSI54; vs control
Summary of the method: (§2)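 HeLa cells in small flasks treated 4 h with medium, 25 μM Etoposide, 200nM test compound or combination, then lysed. Human phospho-kinase antibody membranes incubated overnight at 4 °C with lysate at 150 μg/ml protein. Detection antibody cocktail 2 h at room temperature, streptavidin-HRP 30 min, then chemiluminescence at increasing exposures. Fold change vs control; two runs with duplicate spots.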

[8] = tested on: p53; experiment: Human phospho-kinase array, p53; format: cell-based; settings: HeLa cells, 4 h; 25 μM Etoposide, 200nM LTUSI54; vs control
Summary of the method: as §2

[9] = tested on: HeLa cells; experiment: Sub G1 analysis; format: cell-based, human; settings: 25 μM Etoposide and/or 200nM LTUSI54, 4 h, 2 days recovery
Summary of the method: as §1

[10] = 4 h treatment followed by 2 days recovery

inhibitory effect on DNA-PK (IC50) [1] | inhibitory effect on PI3K isoforms (IC50) [2] | Molecule | change in HeLa cell number (SRB) [3] | cytotoxic effect (CellTox green) ([4]; 200nM) | CellTox fluorescence ([4]; 100 μM, control 191 RFUs, p <0.0001) | cells stained positive for γ-H2AX [5, 10] | cells stained positive for γ-H2AX ([5]; after 4 h treatment) | cells in G2/M phase ([6]; 2 days recovery) | cells in G2/M phase [6] | cells in S phase [6] | fold increase in activity (phosphorylation) of p38α [7] | fold increase in activation of p53 [8] | apoptotic cells (sub G1 phase) [9] | fold decrease in γ-H2AX positive cells ([5]; 2 days recovery vs 4 h treatment) | cells in S phase ([6]; 2 days recovery) | cells in G1 phase ([6]; 2 days recovery, vs control and LTUSI54 alone (p < 0.0001))
no inhibitory effect | no inhibitory effect | 2-((3-methoxybut-3en-2-yl)amino)-8methyl-4H-benzo[1,3]oxazin-4one [LTUSI54] | significant reduction in cell numbers | no cytotoxic effect | 299.3 RFUs | 2.7% | 7.3% | reduction of cells in G2/M phase | significant reduction of cells in G2/M phase | significant increase in cells in S phase | 3.645 fold | 1.5 fold |  |  |  | 
 |  | COc1cc([C@@H]2c3cc4c(cc3[C@@H](O[C@@H]3O[C@@H]5CO[C@@H](C)O[C@H]5[C@H](O)[C@H]3O)[C@H]3COC(=O)[C@H]23)OCO4)cc(OC)c1O [Etoposide, reference compound] | significant reduction in cell number |  |  | 15% | about 80% |  |  | increase in cells in S phase | 2.64 fold | 3.5 fold | significant increase in apoptotic cells | more than 5 fold | significant increase | significant reduction in G1 cells

Source: PMC3825418 (Investigational New Drugs, 2013)
